Reference: ChEMBL document CHEMBL1146056, “Microwave-accelerated synthesis of P1'-extended HIV-1 protease inhibitors encompassing a tertiary alcohol in the transition-state mimicking scaffold” (J Med Chem, 2006)

Columns and labels:
[1] = system: MT4; assay: Cytotoxicity against MT4 cells; assay type: functional; conditions: Homo sapiens
In short: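 Cytotoxicity reported as CC50 (µM).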

[2] = target: Human immunodeficiency virus type 1 protease (Human immunodeficiency virus 1, UniProt Q72874); assay: Inhibition of HIV1 protease
[3] = system: Human immunodeficiency virus 1; assay: Antiviral activity against HIV1 in MT4 cells; assay type: functional, organism-based; conditions: Human immunodeficiency virus 1, MT4
In short: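 HIV-1-infected MT4 cells; antiviral activity reported as EC50 (µM).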

[4] = Intrinsic clearance in human liver microsome at 2 uM; assay type: ADME; conditions: liver microsomes
In short: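 Stability in liver microsome homogenate, expressed as intrinsic clearance (Clint, µL/min/mg).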

[5] = Permeability in Caco-2 cells at 10 uM; assay type: ADME, cell-based; conditions: human, read-out: permeability
In short: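 Caco-2 cell monolayer; membrane permeation expressed as apparent permeability Papp (10^-6 cm/s).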

Structure (SMILES)	CC50 [1]	Ki [2]	EC50 [3]	microsomal CLint at 2 µM [4]	Papp at 10 µM [5]
COC(=O)N[C@H](C(=O)NN(Cc1cccc(C#Cc2cccnc2)c1)C[C@@](O)(Cc1ccccc1)C(=O)N[C@H]1c2ccccc2C[C@H]1O)C(C)(C)C	> 10000 nM	18 nM	> 10000 nM		
COC(=O)N[C@H](C(=O)NN(Cc1ccc(Br)cc1)C[C@@](O)(Cc1ccccc1)C(=O)N[C@H]1c2ccccc2C[C@H]1O)C(C)(C)C	> 10000 nM		1100 nM		
COC(=O)N[C@H](C(=O)NN(Cc1ccc(-c2ccccc2)cc1)C[C@@](O)(Cc1ccccc1)C(=O)N[C@H]1c2ccccc2C[C@H]1O)C(C)(C)C	> 10000 nM		700 nM		
COC(=O)N[C@H](C(=O)NN(Cc1cccc(Br)c1)C[C@@](O)(Cc1ccccc1)C(=O)N[C@H]1c2ccccc2C[C@H]1O)C(C)(C)C	> 10000 nM	18 nM	3300 nM		
COC(=O)N[C@H](C(=O)NN(Cc1ccc(-c2ccc3c(c2)OCO3)cc1)C[C@@](O)(Cc1ccccc1)C(=O)N[C@H]1c2ccccc2C[C@H]1O)C(C)(C)C	> 10000 nM	11 nM	1000 nM		
COC(=O)N[C@H](C(=O)NN(Cc1cccc(/C=C/c2ccccc2)c1)C[C@@](O)(Cc1ccccc1)C(=O)N[C@H]1c2ccccc2C[C@H]1O)C(C)(C)C	> 10000 nM	14 nM	> 10000 nM		
COC(=O)N[C@H](C(=O)NN(Cc1ccc(-c2cccnc2)cc1)C[C@@](O)(Cc1ccccc1)C(=O)N[C@H]1c2ccccc2C[C@H]1O)C(C)(C)C	> 10000 nM		180 nM	154 µL/min/mg	33 ×10⁻⁶ cm/s
COC(=O)N[C@H](C(=O)NN(Cc1ccc(/C=C/c2ccccc2)cc1)C[C@@](O)(Cc1ccccc1)C(=O)N[C@H]1c2ccccc2C[C@H]1O)C(C)(C)C	> 10000 nM		> 10000 nM		
COC(=O)N[C@H](C(=O)NN(Cc1ccc(C#Cc2cccnc2)cc1)C[C@@](O)(Cc1ccccc1)C(=O)N[C@H]1c2ccccc2C[C@H]1O)C(C)(C)C	> 10000 nM	7.8 nM	750 nM		
COC(=O)N[C@H](C(=O)NN(Cc1ccc(-c2cnccn2)cc1)C[C@@](O)(Cc1ccccc1)C(=O)N[C@H]1c2ccccc2C[C@H]1O)C(C)(C)C	7800 nM	2.1 nM	1000 nM		
COC(=O)N[C@H](C(=O)NN(Cc1cccc(-c2ccccn2)c1)C[C@@](O)(Cc1ccccc1)C(=O)N[C@H]1c2ccccc2C[C@H]1O)C(C)(C)C	4400 nM	15 nM	> 10000 nM		
COC(=O)N[C@H](C(=O)NN(Cc1cccc(-c2cccnc2)c1)C[C@@](O)(Cc1ccccc1)C(=O)N[C@H]1c2ccccc2C[C@H]1O)C(C)(C)C	6800 nM	12 nM	> 10000 nM	190 µL/min/mg	11 ×10⁻⁶ cm/s
COC(=O)N[C@H](C(=O)NN(Cc1ccc(-c2ccncc2)cc1)C[C@@](O)(Cc1ccccc1)C(=O)N[C@H]1c2ccccc2C[C@H]1O)C(C)(C)C	> 10000 nM		220 nM		
COC(=O)N[C@H](C(=O)NN(Cc1ccc(-c2cc3ccccc3s2)cc1)C[C@@](O)(Cc1ccccc1)C(=O)N[C@H]1c2ccccc2C[C@H]1O)C(C)(C)C	> 10000 nM		> 10000 nM		
COC(=O)N[C@H](C(=O)NN(Cc1ccc(-c2ccccn2)cc1)C[C@@](O)(Cc1ccccc1)C(=O)N[C@H]1c2ccccc2C[C@H]1O)C(C)(C)C	> 10000 nM		900 nM		
COC(=O)N[C@H](C(=O)NN(Cc1cccc(C#Cc2ccccn2)c1)C[C@@](O)(Cc1ccccc1)C(=O)N[C@H]1c2ccccc2C[C@H]1O)C(C)(C)C	> 10000 nM	22 nM	> 10000 nM		
COC(=O)N[C@H](C(=O)NN(Cc1ccc(-c2c(C)noc2C)cc1)C[C@@](O)(Cc1ccccc1)C(=O)N[C@H]1c2ccccc2C[C@H]1O)C(C)(C)C	> 10000 nM	3.8 nM	1100 nM		
COC(=O)N[C@H](C(=O)NN(Cc1cccc(-c2ccncc2)c1)C[C@@](O)(Cc1ccccc1)C(=O)N[C@H]1c2ccccc2C[C@H]1O)C(C)(C)C	> 10000 nM	93 nM	2000 nM		
COC(=O)N[C@H](C(=O)NN(Cc1cccc(-c2ccccc2)c1)C[C@@](O)(Cc1ccccc1)C(=O)N[C@H]1c2ccccc2C[C@H]1O)C(C)(C)C	> 10000 nM	23 nM	> 10000 nM		
COC(=O)N[C@H](C(=O)NN(Cc1cccc(C#Cc2ccccc2)c1)C[C@@](O)(Cc1ccccc1)C(=O)N[C@H]1c2ccccc2C[C@H]1O)C(C)(C)C	> 10000 nM	23 nM	> 10000 nM		
COC(=O)N[C@H](C(=O)NN(Cc1ccc(C#Cc2ccccn2)cc1)C[C@@](O)(Cc1ccccc1)C(=O)N[C@H]1c2ccccc2C[C@H]1O)C(C)(C)C	4900 nM	9 nM	1000 nM		
COC(=O)N[C@H](C(=O)NN(Cc1ccc(C#Cc2ccccc2)cc1)C[C@@](O)(Cc1ccccc1)C(=O)N[C@H]1c2ccccc2C[C@H]1O)C(C)(C)C	> 10000 nM	15 nM	> 10000 nM		
